Like-named read-outs stand apart in the source and are kept apart here.
What was measured:
[1] = test system: refractory pediatric sarcomas; conditions: prolonged infusion; cited from earlier work
MPNST xenograft = conditions: single agent, twice-daily dosed; cited from earlier work
[2] = test system: human MPNST cells (sNF96.2); experiment: Alamar blue viability dose response; type: cell-based; conditions: SNF96.2, 72 h, read-out: IC50 growth inhibition
Outline: (§1)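 Human MPNST cells and immortalized Schwann cells were grown at 37°C in humidified 5% CO2 and exposed to test compound for 72 h. Viability was read by alamar blue fluorescence at 590 nm and expressed as percent viable relative to untreated controls. Data are given ± S.D.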

MPNST cells sNF02.2 = experiment: Alamar blue viability dose response; type: cell-based, human; conditions: read-out: IC50 growth inhibition
[3] = test system: immortalized Schwann cells (ipn02.32λ); experiment: Alamar blue viability dose response; type: cell-based, human; conditions: 72 hours drug treatment
Outline: as §1

[4] = Parallel artificial membrane permeation assay; type: in vitro ADME; conditions: PAMPA
[5] = doses over 0.6 mg/kg daily, by treatment days 6–7; cited from earlier work
FGAR amidotransferase = conditions: cited from earlier work
[6] = Plasma stability of JHU395, 60 min at 37°C; type: in vitro ADME; conditions: one hour incubation, plasma of multiple species including humans
[7] = test system: human MPNST cells (sNF96.2) in human plasma; experiment: Tumor cell-to-plasma partitioning; type: in vitro ADME
Outline: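 sNF96.2 cells were washed twice in PBS and resuspended in human plasma at 7.5 million cells/mL. Test compound was spiked at 20 µM and incubated 1 h at 37°C, then spun at 1000 × g for 5 min at 4°C. Plasma and PBS-washed cell pellets were stored at -80°C, and intact prodrug and released glutamine antagonist were measured by LC-MS/MS as percent of total. Mean ± S.E.M.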

[8] = JHU395 pharmacokinetic analysis; type: in vivo, mouse
[9] = Dose tolerance in non-tumored NPcis mice; type: in vivo, mouse; conditions: 1.2 mg/kg p.o. × 5 days then 0.5 mg/kg p.o. daily, over thirty days
murine flank MPNST = experiment: Efficacy in murine flank MPNST model; type: in vivo, mouse; conditions: 1.2 mg/kg p.o. × 5 days, 0.5 mg/kg × 9 days; vehicle 1695 mm^3; p≤0.05
glutamine utilization = experiment: Quantitative glutamine analysis in tumor and plasma; type: in vivo, mouse
[10] = GI, hepatic and brain toxicity assessment during 14 days oral dosing; type: in vivo, mouse
Outline: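 Flank MPNST mice were dosed orally for 14 days on the efficacy regimen against vehicle (n=9) and weighed thrice weekly as percent change from start. In a subset (n=3–4/condition), jejunum was fixed overnight in 10% neutral buffered formalin, paraffin-embedded, sectioned at ~5 µm and H&E-stained. A veterinary pathologist examined the sections for apoptotic figures and crypt architecture.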

Modified Irwin assay = type: in vivo, mouse; conditions: days 0, 8, 15; for modified Irwin battery, autonomic and somatomotor function: B6 flank MPNST mice, oxotremorine 0.5 mg/kg s.c. once
Outline: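 B6 flank MPNST mice on the 14-day efficacy dosing regimen or vehicle were scored blind on a modified Irwin autonomic/somatomotor battery on days 0, 8 and 15, including hang time (s) from an inverted wire. A separate cohort (n=5) received oxotremorine 0.5 mg/kg s.c. 30 min before testing as assay control. Scores were averaged and normalized to day-0 vehicle; grip times were compared by multiple t-tests.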

[11] = test system: de novo purine biosynthesis (FGAR); experiment: Quantitative FGAR analysis in tumors; type: in vivo, mouse; conditions: JHU395 1.2 mg/kg p.o.
Outline: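 B6 flank MPNST mice (n=8/group) were given vehicle or 1.2 mg/kg/dose p.o. for five days. Tumors were snap frozen, homogenized in methanol with 10 µM deuterated N-acetylaspartic acid internal standard (5 µL/mg) and centrifuged at 16,000 × g for 5 min. Supernatants were run by UHPLC–orbitrap full-MS negative mode against an FGAR standard curve in untreated tumor ([…]). Group means were compared by t-test.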

[12] = test system: glutamine incorporation in murine flank MPNST; experiment: In vivo stable isotope flux analysis; design: species or system mouse; conditions: 1.2 mg/kg/dose p.o. for five days; m+1, m+2 (IMP, AMP), m+3 (GMP)
Outline: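 B6 flank MPNST mice received vehicle or test compound at 1.2 mg/kg/dose p.o. for five days. On harvest day they were dosed orally, then 30 min later given three 0.2 ml tail-vein injections of 200 mM ¹⁵N₂-glutamine, 15 min apart. Tumors were flash frozen, extracted in cold 80% methanol, dried and redissolved in 50% acetonitrile. Analysis was by C18 ion-pair (tributylamine) LC-Q-TOF MS with natural-abundance correction.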

[13] = swine and human plasma, at 1 hour; cited from earlier work
[14] = swine, cited from earlier work
[15] = test system: human MPNST cells (sNF96.2); experiment: Glutamine titration, alamar blue growth; type: cell-based; conditions: SNF96.2, 72 h, read-out: EC50 of glutamine to rescue growth
Outline: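 sNF96.2 cells were plated at 1500–2000 cells/well in standard medium. The next day the medium was replaced with glutamine-free medium made with dialyzed FBS, and fixed glutamine concentrations were added across the plate. After 72 h, growth was read by alamar blue fluorescence at 590 nm as percent growth (± S.D.).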

[16] = test system: immortalized Schwann cells (ipn02.32λ); experiment: Glutamine titration, alamar blue growth; type: cell-based; conditions: Homo sapiens, 72 h, read-out: EC50 of glutamine to rescue growth
[17] = 20 μM JHU395, one hour, sNF96.2 cells in human plasma
[18] = B6 mice, thirty minutes after JHU395 1.2 mg/kg oral
[19] = flank tumored mice, JHU395 1.2 mg/kg oral

Sc1ncnc2nc[nH]c12 [6-MP, 6-mercaptopurine]
disease stabilization [1]: approximately 25%

O=C(Cc1cccc(OC(F)(F)F)c1)Nc1ccc(CCCCc2nnc(NC(=O)Cc3ccccn3)s2)nn1 [CB-839]
MPNST xenograft growth (MPNST xenograft): partially decreased

[N-]=[N+]=CC(=O)CC[C@H](N)C(=O)O [DON, 6-diazo-5-oxo-L-norleucine, reference compound]
IC50 [2]: 9.8 µM
IC50 (MPNST cells sNF02.2; Homo sapiens, 72 h): 2.4 µM
effect on growth of immortalized Schwann cells [3]: minimally affected
Papp at 5 h, 20 μM ([4]; pH 7): 0.0095 ×10⁻⁶ cm/s
weight loss [5]: ~20%
concentration inhibiting the enzyme that converts FGAR to FGAM (FGAR amidotransferase): low micromolar levels

CC(C)OC(=O)[C@H](CCC(=O)C=[N+]=[N-])NC(=O)OC(OC(=O)C(C)(C)C)c1ccccc1 (some centres unmarked) [JHU395]
IC50 (MPNST cells sNF02.2; sNF02.2, 72 hours drug treatment): 1.5 µM
effect on growth of immortalized Schwann cells [3]: minimally affected
apparent permeability Papp ([4]; 20 μM, pH 7.0, 5 h, room temperature): 5.707 ×10⁻⁶ cm/s
JHU395 remaining intact in plasma [6]: Over 80%
share of total DON measured in cells [7, 17]: 92%
share of total DON measured in plasma [7, 17]: 8%
intact JHU395 in MPNST cells ([7]; after one hour): minimal
intact JHU395 in plasma ([7]; after one hour): detected
DON in jejunum [8, 18]: 0.18 nmol/g
DON in plasma [8, 18]: 0.91 nmol/mL
small intestine-to-plasma DON ratio [8, 18]: 0.20
DON plasma AUC [8, 19]: 0.977 µM·h
DON tumor AUC [8, 19]: 2.496 nmol·h/g
DON tumor Cmax [8, 19]: 1.8 nmol/g
accumulation of DON in GI tissue versus plasma ([8]; mice, full time-dependent pharmacokinetic analysis): no accumulation
tolerability of dosing regimen [9]: well-tolerated
tumor volume at end of treatment (murine flank MPNST): 1045 mm^3
plasma glutamine (glutamine utilization; flank MPNST mice, vehicle 475 nmol/ml, p≤0.0001): 729 nmol/mL
tumor glutamine (glutamine utilization; flank MPNST mice, vehicle 1293 nmol/g, p≤0.001): 2096 nmol/g
increase in plasma glutamine (glutamine utilization; non-tumored mice, versus vehicle): 25%
plasma glutamine (glutamine utilization; non-tumored mice, vehicle 830 nmol/ml, p≤0.01): 1036 nmol/mL
change from starting weight ([10]; flank MPNST mice, 14 days oral dosing): ≤ 10%
jejunal histology versus vehicle ([10]; subset of animals, after 14 days oral dosing): No differences
brain histology postmortem ([10]; subset of brains, after 14 days oral dosing): no gross changes nor cortical vacuolization
modified Irwin battery, autonomic and somatomotor function (Modified Irwin assay): performed similarly
grip time from an inverted wire (Modified Irwin assay): unaffected
fold increase of tumor FGAR versus vehicle [11]: 75 fold
tumor FGAR ([11]; vehicle 3.4 nmol/g, p≤0.01): 254.4 nmol/g
^15N2-glutamine isotopologue enrichment in IMP, AMP, GMP versus vehicle [12]: significantly lower enrichment
prodrug remaining intact in plasma [13]: 83–88%
DON brain-to-plasma ratio ([14]; DON or JHU395-derived DON): 1.38
DON exposure in plasma AUC0→t ([14]; equimolar dose of DON or JHU395): 5.7 µM·h
enhancement of DON brain-to-plasma ratio (JHU395 vs DON) [14]: 9.3

NC(=O)CC[C@H](N)C(=O)O [glutamine]
EC50 [15]: 209 µM
EC50 [16]: 64.5 µM

O=C1CCCN1CC#CCN1CCCC1 [oxotremorine, reference compound]
modified Irwin battery, autonomic and somatomotor function (Modified Irwin assay): induced significant adverse effects

— paper PMC7007868 (Molecular cancer therapeutics, 2019)
